B1: Osa-1-4 twister ribozyme (parent)
chain: CCGCCUAACACUGCCAAUGCCGGUCCCAAGCCCGGAUAAAAGUGGAGGGGGCGG

Variants of B1 are the subject of this series. As to the kind of experiment: self-cleavage, relative activity (ratio to wild type); higher = more cleavage; co-transcriptional. In a few lines: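 A DNA template for a 54-nucleotide Oryza sativa twister ribozyme was synthesised with 97 % wild-type base and 1 % of each other base at the 48 positions downstream of the cleavage site. It was transcribed in vitro for 2 h at 37 °C, allowing co-transcriptional self-cleavage, then reverse-transcribed with a template-switching oligonucleotide, PCR-amplified and deep-sequenced. Cleavage status was scored from reads with or without upstream sequence. Relative activity is fraction cleaved normalised to wild type.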
In the case of CCGCCUAACACUGCCAAUGCCGGUCCCAAUCCCGGAUAAAAGUGUAGGGGGCGG [G30U G45U], the self-cleavage stood at 0.02.

As to CCGCCUAACACUGCCAAUGCCGGUCCCAAUCCCGGAUAAAAGUGAAGGGGGCGG [G30U G45A], the self-cleavage was found to be 0.03.

CCGCCUAACACUGCCAAUGCCGGUCCCAAGACCUGAUAAAAGUGGAGGGGGCGG [C31A G34U]: the self-cleavage worked out at 0.04.

Regarding CCGCCUAACACUGCCAAUGCCGGUCCCAAGACCAGAUAAAAGUGGAGGGGGCGG [C31A G34A], the self-cleavage was 0.05.

For CCGCCUAACACUGCCAAUGCCGGUCCCAAGACCCGAUAAAAGUGGAGGGGGCGG [C31A G34C], the self-cleavage came out at 0.04.

In the case of CCGCCUAACACUGCCAAUGCCGGACCCAAUCCCGGAUAAAAGUGGAGGGGGCGG [G30U U24A], the self-cleavage turned out to be 0.02.

With CCGCCUAACACUGCCAAUGCCGGCCCCAAUCCCGGAUAAAAGUGGAGGGGGCGG [G30U U24C], the self-cleavage was 0.02.

Consider CCGCCUAACACUGCCAAUGCCGGGCCCAAUCCCGGAUAAAAGUGGAGGGGGCGG [G30U U24G], for which the self-cleavage is 0.01.

Consider CCGCCUAACACUGCCAAUGCCGGUCCCAAGACCGGAUAAAAGUGGAGGGGGUGG [C31A C52U], for which the self-cleavage was determined as 0.05.

Turning to CCGCCUAACACUGCCAAUGCCGGUCCCAAGACCGGAUAAAAGUGGAGGGGGAGG [C31A C52A], the self-cleavage came to 0.05.

CCGCCUAACACUGCCAAUGCCGGUCCCAAGACCGGAUAAAAGUGGAGGGGGGGG [C31A C52G]: the self-cleavage came to 0.05.

On to CCGCCUAACACUGCCAAUGCCGGUCCCAAUCCCGGAUAAAAGUGGAGGGGGCUG [G30U G53U], for which the self-cleavage is 0.04.

Turning to CCGCCUAACACUGCCAAUGCCGGUCCCAAUCCCGGAUAAAAGUGGAGGGGGCAG [G30U G53A], the self-cleavage came to 0.04.

With CCGCCUAACACUGCCAAUGCCGGUCCCAAUCCCGGAUAAAAGUGGAGGGGGCCG [G30U G53C], the self-cleavage was 0.03.

For CCGCCUAACACUGCCAAUGCCGGUCCCAAUCCCGGAUAAAACUGGAGGGGGCGG [G30U G42C], the self-cleavage was 0.03.

In the case of CCGCCUAACACUGCCAAUGCCGGUCCCAAUCCCGGAUAAAAUUGGAGGGGGCGG [G30U G42U], the self-cleavage was determined as 0.02.

Regarding CCGCCUAACACUGCCAAUGCCGGUCCCAAUCCCGGAUAAAAAUGGAGGGGGCGG [G30U G42A], the self-cleavage worked out at 0.04.

Take CCGCCUAACACUGCCAAUGCCGGUCCCAAGACCGGAUAAAAGUGGAUGGGGCGG [C31A G47U]: the self-cleavage was found to be 0.02.

Consider CCGCCUAACACUGCCAAUGCCGGUCCCAAGACCGGAUAAAAGUGGAAGGGGCGG [C31A G47A], for which the self-cleavage came out at 0.02.

Take CCGCCUAACACUGCCAAUGCCGGUCCCAAGACCGGAUAAAAGUGGACGGGGCGG [C31A G47C]: the self-cleavage was 0.02.

Turning to CCGCCUAACACUGCCAAUGCCGGUCCCAAGACCGGAUAAAAGUUGAGGGGGCGG [C31A G44U], the self-cleavage was determined as 0.03.

As for CCGCCUAACACUGCCAAUGCCGGUCCCAAGACCGGAUAAAAGUCGAGGGGGCGG [C31A G44C], the self-cleavage came out at 0.03.

CCGCCUAACACUGCCAAUGCCGGUCCCAAGACCGGAUAAAAGUAGAGGGGGCGG [C31A G44A]: the self-cleavage came out at 0.04.

As for CCGCCUAACACUGCCAAUGCCGGUCCCAAUCCCGGAUAAAAGUGGAGGGAGCGG [G30U G50A], the self-cleavage is 0.03.

With CCGCCUAACACUGCCAAUGCCGGUCCCAAUCCCGGAUAAAAGUGGAGGGCGCGG [G30U G50C], the self-cleavage turned out to be 0.05.

For CCGCCUAACACUGCCAAUGCCGGUCCCAAUCCCGGAUAAAAGUGGAGGGUGCGG [G30U G50U], the self-cleavage stood at 0.05.

On to CCGCCUAACACUGCCAAUGCCGGUCCCAAUCCCGGAUAAAAGUGGAGGGGGCGA [G30U G54A], for which the self-cleavage was determined as 0.03.

Consider CCGCCUAACACUGCCAAUGCCGGUCCCAAUCCCGGAUAAAAGUGGAGGGGGCGU [G30U G54U], for which the self-cleavage was determined as 0.05.

Turning to CCGCCUAACACUGCCAAUGCCGGUCCCAAUCCCGGAUAAAAGUGGAGGGGGCGC [G30U G54C], the self-cleavage was 0.03.

On to CCGCCUAACACUGCCAAUGCCGGUCCCAAUCCCGGAUAAAAGUGGAGGUGGCGG [G30U G49U], for which the self-cleavage was found to be 0.03.

Regarding CCGCCUAACACUGCCAAUGCCGGUCCCAAUCCCGGAUAAAAGUGGAGGAGGCGG [G30U G49A], the self-cleavage is 0.02.

Regarding CCGCCUAACACUGCCAAUGCCGGUCCCAAUCCCGGAUAAAAGUGGAGGCGGCGG [G30U G49C], the self-cleavage was determined as 0.02.

For CCGCCUAACACAGCCAAUGCCGGUCCCAAUCCCGGAUAAAAGUGGAGGGGGCGG [G30U U12A], the self-cleavage is 0.03.

On to CCGCCUAACACGGCCAAUGCCGGUCCCAAUCCCGGAUAAAAGUGGAGGGGGCGG [G30U U12G], for which the self-cleavage turned out to be 0.03.

As to CCGCCUAACACCGCCAAUGCCGGUCCCAAUCCCGGAUAAAAGUGGAGGGGGCGG [G30U U12C], the self-cleavage amounted to 0.03.

On to CCGCCUAACACUGCCAAUGCCGGUCCCAAGACUGGAUAAAAGUGGAGGGGGCGG [C31A C33U], for which the self-cleavage came out at 0.03.

Turning to CCGCCUAACACUGCCAAUGCCGGUCCCAAGACGGGAUAAAAGUGGAGGGGGCGG [C31A C33G], the self-cleavage turned out to be 0.02.

For CCGCCUAACACUGCCAAUGCCGGUCCCAAGACAGGAUAAAAGUGGAGGGGGCGG [C31A C33A], the self-cleavage turned out to be 0.05.

Regarding CCGCCUAACACUGCCAAUGCCGGUCCCAAUCCCGGAUAAAAGAGGAGGGGGCGG [G30U U43A], the self-cleavage was found to be 0.04.

As for CCGCCUAACACUGCCAAUGCCGGUCCCAAUCCCGGAUAAAAGCGGAGGGGGCGG [G30U U43C], the self-cleavage turned out to be 0.04.

In the case of CCGCCUAACACUGCCAAUGCCGGUCCCAAUCCCGGAUAAAAGGGGAGGGGGCGG [G30U U43G], the self-cleavage was 0.04.

For the variant CCGCCUAACACUGCCAAUGCCGGUCCCAAGACCGGAUAAAAUUGGAGGGGGCGG [C31A G42U], the self-cleavage stood at 0.01.

Regarding CCGCCUAACACUGCCAAUGCCGGUCCCAAGACCGGAUAAAAAUGGAGGGGGCGG [C31A G42A], the self-cleavage turned out to be 0.03.

In the case of CCGCCUAACACUGCCAAUGCCGGUCCCAAGACCGGAUAAAACUGGAGGGGGCGG [C31A G42C], the self-cleavage was 0.02.

With CCGCCUAACACUGCCAAUGCCGGUCCCAAUCCCGGAUAAAAGUGGAAGGGGCGG [G30U G47A], the self-cleavage was 0.03.

On to CCGCCUAACACUGCCAAUGCCGGUCCCAAUCCCGGAUAAAAGUGGAUGGGGCGG [G30U G47U], for which the self-cleavage was 0.03.

In the case of CCGCCUAACACUGCCAAUGCCGGUCCCAAUCCCGGAUAAAAGUGGACGGGGCGG [G30U G47C], the self-cleavage was found to be 0.01.

Consider CCGCCUAACACUGCCAAUGCCGGUCCCAAUCCCCGAUAAAAGUGGAGGGGGCGG [G30U G34C], for which the self-cleavage stood at 0.05.

In the case of CCGCCUAACACUGCCAAUGCCGGUCCCAAUCCCUGAUAAAAGUGGAGGGGGCGG [G30U G34U], the self-cleavage was 0.04.
